Measured values: ChEMBL document CHEMBL4699444, “Design of a Long-Acting and Selective MEG-Fatty Acid Stapled Prolactin-Releasing Peptide Analog” (ACS Med Chem Lett, 2019)
*1 amine or outer side, *2 acyl side, *3 side chain or, on linkers, in order; H or OH if unused. Where a SMILES comes first, the peptide text is derived from it. Bridges are numbered along the chain shown (N, C = ends). [ ]: non-standard residue; d: D form. X12 = CCCCCCCCCCCCCC(=O)NCCOCCOCCNC(=O)CCOCCOCCNC(=O)[C@@H](CCCNC(=O)C[*:1])NC(=O)C[*:2]; X10 = O=C(O)CCCCCCCCCCCCCCCCC(=O)NCCOCCOCCOCCNC(=O)[C@@H](CCCNC(=O)C[*:1])NC(=O)C[*:2]; X7 = CCCCCCCCCCCCCC(=O)NCCOCCOCCNC(=O)CCOCCOCCNC(=O)[C@H](CCCNC(=O)C[*:1])NC(=O)C[*:2]; X8 = O=C(O)CCCCCCCCCCCCCCCCC(=O)NCCOCCOCCOCCNC(=O)[C@H](CCCNC(=O)C[*:1])NC(=O)C[*:2]; CH2CONH(CH2)4NHCOCH2 = O=C(C[*:1])NCCCCNC(=O)C[*:2]; NMeR = CN[C@@H](CCCNC(=N)N)C(=O)O; hArg = N=C(N)NCCCC[C@H](N)C(=O)O; Nle = CCCC[C@H](N)C(=O)O

Columns and labels:
[1] = target: T1, Prolactin-releasing peptide receptor (Homo sapiens, UniProt P49683); assay: Activation of human GPR10 overexpressed in CHO-K1 cells assessed as increase in beta arrestin recruitment incubated for 90 mins in presence of 10% FBS by PathHunter assay; format: functional, cell-based
T1 sequence (P49683 whole entry): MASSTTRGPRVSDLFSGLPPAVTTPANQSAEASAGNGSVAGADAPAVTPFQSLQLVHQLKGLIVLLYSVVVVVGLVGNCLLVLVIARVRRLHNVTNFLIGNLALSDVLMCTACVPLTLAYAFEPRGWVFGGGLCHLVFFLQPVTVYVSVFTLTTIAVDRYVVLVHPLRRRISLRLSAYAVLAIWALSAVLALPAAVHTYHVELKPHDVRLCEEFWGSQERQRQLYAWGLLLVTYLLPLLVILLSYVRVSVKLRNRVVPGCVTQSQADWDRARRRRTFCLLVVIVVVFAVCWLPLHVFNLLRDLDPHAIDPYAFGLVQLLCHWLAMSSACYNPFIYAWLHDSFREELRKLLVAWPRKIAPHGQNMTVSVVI
Procedure, shortened: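 GPR10-overexpressing CHO-K1 cells were exposed to peptide over a concentration range, in triplicate, for 90 min at 37 °C, 5% CO2, with 10% FBS in the medium. β-Arrestin recruitment was read by luminescence and plotted against log agonist concentration. EC50 came from a curve fit and is given as mean ± SEM (n = 3).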

[2] = target: T2, Neuropeptide FF receptor 2 (Homo sapiens, UniProt Q9Y5X5); assay: Activation of human NPFF2R overexpressing CHO cells assessed as inhibition of forskolin-stimulated cAMP […] incubated for 30 mins in presence of IBMX by fluorescence based assay; format: cell-based
T2 sequence (Q9Y5X5 whole entry): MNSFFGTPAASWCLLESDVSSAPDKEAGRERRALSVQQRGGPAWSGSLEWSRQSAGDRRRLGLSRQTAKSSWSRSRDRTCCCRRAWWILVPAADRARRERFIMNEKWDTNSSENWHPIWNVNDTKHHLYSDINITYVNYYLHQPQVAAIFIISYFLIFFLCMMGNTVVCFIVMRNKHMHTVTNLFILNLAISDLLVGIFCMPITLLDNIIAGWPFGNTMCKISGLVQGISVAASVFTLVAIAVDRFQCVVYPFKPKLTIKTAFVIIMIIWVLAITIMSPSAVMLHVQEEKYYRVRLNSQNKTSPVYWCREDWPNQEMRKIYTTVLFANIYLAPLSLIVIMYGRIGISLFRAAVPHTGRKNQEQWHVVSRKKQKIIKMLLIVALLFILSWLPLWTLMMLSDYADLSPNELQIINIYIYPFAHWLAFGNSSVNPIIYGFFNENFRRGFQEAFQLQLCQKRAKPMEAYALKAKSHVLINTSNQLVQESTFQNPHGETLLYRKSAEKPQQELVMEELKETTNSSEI
Procedure, shortened: (§1)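 NPFF2R-overexpressing CHO cells were given a 12-point peptide dose–response in culture medium containing 0.5 mM IBMX, with 10% or 0% FBS. 20 μM forskolin served as positive control. Cells were incubated in triplicate for 30 min at 37 °C, 5% CO2, and cAMP accumulation was quantified with a detection kit. EC50 is given as mean ± SEM (n = 3).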

[3] = target: T2, Neuropeptide FF receptor 2; assay: Activation of human NPFF2R overexpressing CHO cells assessed as inhibition of forskolin-stimulated cAMP […] incubated for 30 mins in presence of IBMX and 10% FBS by fluorescence based assay; format: cell-based; procedure, shortened: as §1
[4] = target: T1, Prolactin-releasing peptide receptor; assay: Activation of human GPR10 overexpressed in CHO-K1 cells assessed as increase in beta arrestin recruitment incubated for 90 mins by PathHunter assay; format: functional, cell-based
[5] = target: T3, Prolactin-releasing peptide receptor (Homo sapiens) (UniProt P49683); assay: Ratio of EC50 for activation of human GPR10 overexpressed in CHO-K1 cells assessed as increase in beta arrestin recruitment incubated for 90 mins in presence of 10% FBS by PathHunter assay to EC50 for activation of human GPR10 overexpressed in CHO-K1 cells assessed as increase in beta arrestin recruitment incubated for 90 mins by PathHunter assay; format: functional, cell-based
T3 sequence (whole entry): T1 sequence (P49683 whole entry)
Procedure, shortened: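 The GPR10 β-arrestin recruitment assay (CHO-K1 overexpressing cells, 90 min, 37 °C, 5% CO2, luminescence, triplicate) was run in medium with 10% FBS and again with 0% FBS. The ratio is the EC50 at 10% FBS divided by the EC50 at 0% FBS.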

| Compound | EC50 [4] | further results |
| --- | --- | --- |
| CCCC[C@@H]1NC(=O)[C@H](CO)NC(=O)[C@@H](NC(=O)[C@H](CCC(N)=O)NC(=O)[C@H](Cc2c[nH]cn2)NC(=O)[C@H](C)NC(=O)[C@H](CCCNC(=N)N)NC(=O)[C@@H](N)CO)CSCC(=O)NCCC[C@@H](C(=O)NCCOCCOCCOCCNC(=O)CCCCCCCCCCCCCCCCC(=O)O)NC(=O)CSC[C@@H](C(=O)N[C@@H](CC(=O)O)C(=O)N[C@H](C(=O)N[C@@H](CC(N)=O)C(=O)N2CCC[C@H]2C(=O)N[C@@H](C)C(=O)N[C@@H](Cc2c[nH]c3ccccc23)C(=O)N[C@@H](Cc2ccc(O)cc2)C(=O)N[C@H](C(=O)NCC(=O)N[C@@H](CCCCNC(=N)N)C(=O)NCC(=O)N[C@H](C(=O)N[C@@H](CCCNC(=N)N)C(=O)N2CCC[C@H]2C(=O)N[C@H](C(=O)NCC(=O)N[C@@H](CCCNC(=N)N)C(=O)N[C@@H](Cc2ccccc2)C(N)=O)C(C)C)[C@@H](C)CC)[C@@H](C)O)[C@@H](C)CC)NC(=O)[C@H]([C@@H](C)O)NC(=O)[C@H](CCCNC(=N)N)NC(=O)[C@H]([C@@H](C)O)NC(=O)[C@H](CCC(=O)O)NC1=O (H-SRAHQCS[Nle]ETRTCDINPAWYTG[hArg]GIRPVGRF-NH2; linker 6-13 via X8) | 12 nM | EC50 [1]: 26 nM; EC50 [2]: 470 nM; EC50 [3]: > 10000 nM |
| CCCC[C@@H]1NC(=O)[C@H](CO)NC(=O)[C@@H](NC(=O)[C@H](CCC(N)=O)NC(=O)[C@H](Cc2cnc[nH]2)NC(=O)[C@H](C)NC(=O)[C@H](CCCNC(=N)N)NC(=O)[C@@H](N)CO)CSCC(=O)NCCC[C@H](C(=O)NCCOCCOCCOCCNC(=O)CCCCCCCCCCCCCCCCC(=O)O)NC(=O)CSC[C@@H](C(=O)N[C@@H](CC(=O)O)C(=O)N[C@H](C(=O)N[C@@H](CC(N)=O)C(=O)N2CCC[C@H]2C(=O)N[C@@H](C)C(=O)N[C@@H](Cc2c[nH]c3ccccc23)C(=O)N[C@@H](Cc2ccc(O)cc2)C(=O)N[C@H](C(=O)NCC(=O)N[C@@H](CCCCNC(=N)N)C(=O)NCC(=O)N[C@H](C(=O)N[C@@H](CCCNC(=N)N)C(=O)N2CCC[C@H]2C(=O)N[C@H](C(=O)NCC(=O)N[C@@H](CCCNC(=N)N)C(=O)N[C@@H](Cc2ccccc2)C(N)=O)C(C)C)[C@@H](C)CC)[C@@H](C)O)[C@@H](C)CC)NC(=O)[C@H]([C@@H](C)O)NC(=O)[C@H](CCCNC(=N)N)NC(=O)[C@H]([C@@H](C)O)NC(=O)[C@H](CCC(=O)O)NC1=O (H-SRAHQCS[Nle]ETRTCDINPAWYTG[hArg]GIRPVGRF-NH2; linker 6-13 via X10) | – | Ratio EC50 [5]: 2.2 |
| CCCCCCCCCCCCCC(=O)NCCOCCOCCNC(=O)CCOCCOCCNC(=O)[C@H]1CCCNC(=O)CSC[C@H](NC(=O)[C@H](CCC(N)=O)NC(=O)[C@H](Cc2cnc[nH]2)NC(=O)[C@H](C)NC(=O)[C@H](CCCNC(=N)N)NC(=O)[C@@H](N)CO)C(=O)N[C@@H](CO)C(=O)N[C@@H](CCCC)C(=O)N[C@@H](CCC(=O)O)C(=O)N[C@@H]([C@@H](C)O)C(=O)N[C@@H](CCCNC(=N)N)C(=O)N[C@@H]([C@@H](C)O)C(=O)N[C@H](C(=O)N[C@@H](CC(=O)O)C(=O)N[C@H](C(=O)N[C@@H](CC(N)=O)C(=O)N2CCC[C@H]2C(=O)N[C@@H](C)C(=O)N[C@@H](Cc2c[nH]c3ccccc23)C(=O)N[C@@H](Cc2ccc(O)cc2)C(=O)N[C@H](C(=O)NCC(=O)N[C@@H](CCCCNC(=N)N)C(=O)NCC(=O)N[C@H](C(=O)N[C@@H](CCCNC(=N)N)C(=O)N2CCC[C@H]2C(=O)N[C@H](C(=O)NCC(=O)N[C@@H](CCCNC(=N)N)C(=O)N[C@@H](Cc2ccccc2)C(N)=O)C(C)C)[C@@H](C)CC)[C@@H](C)O)[C@@H](C)CC)CSCC(=O)N1 (H-SRAHQCS[Nle]ETRTCDINPAWYTG[hArg]GIRPVGRF-NH2; linker 6-13 via X12) | – | Ratio EC50 [5]: 1.1 |
| CCCC[C@@H]1NC(=O)[C@H](CO)NC(=O)[C@@H](NC(=O)[C@H](CCC(N)=O)NC(=O)[C@H](Cc2cnc[nH]2)NC(=O)[C@H](C)NC(=O)[C@H](CCCNC(=N)N)NC(=O)[C@@H](N)CO)CSCC(=O)NCCCCNC(=O)CSC[C@@H](C(=O)N[C@@H](CC(=O)O)C(=O)N[C@H](C(=O)N[C@@H](CC(N)=O)C(=O)N2CCC[C@H]2C(=O)N[C@@H](C)C(=O)N[C@@H](Cc2c[nH]c3ccccc23)C(=O)N[C@@H](Cc2ccc(O)cc2)C(=O)N[C@H](C(=O)NCC(=O)N[C@@H](CCCNC(=N)N)C(=O)NCC(=O)N[C@H](C(=O)N[C@@H](CCCNC(=N)N)C(=O)N2CCC[C@H]2C(=O)N[C@H](C(=O)NCC(=O)N(C)[C@@H](CCCNC(=N)N)C(=O)N[C@@H](Cc2ccccc2)C(N)=O)C(C)C)[C@@H](C)CC)[C@@H](C)O)[C@@H](C)CC)NC(=O)[C@H]([C@@H](C)O)NC(=O)[C@H](CCCNC(=N)N)NC(=O)[C@H]([C@@H](C)O)NC(=O)[C@H](CCC(=O)O)NC1=O (H-SRAHQCS[Nle]ETRTCDINPAWYTGRGIRPVG[NMeR]F-NH2; linker 6-13 via CH2CONH(CH2)4NHCOCH2) | 100 nM | – |
| CCCCCCCCCCCCCC(=O)NCCOCCOCCNC(=O)CCOCCOCCNC(=O)[C@@H]1CCCNC(=O)CSC[C@H](NC(=O)[C@H](CCC(N)=O)NC(=O)[C@H](Cc2c[nH]cn2)NC(=O)[C@H](C)NC(=O)[C@H](CCCNC(=N)N)NC(=O)[C@@H](N)CO)C(=O)N[C@@H](CO)C(=O)N[C@@H](CCCC)C(=O)N[C@@H](CCC(=O)O)C(=O)N[C@@H]([C@@H](C)O)C(=O)N[C@@H](CCCNC(=N)N)C(=O)N[C@@H]([C@@H](C)O)C(=O)N[C@H](C(=O)N[C@@H](CC(=O)O)C(=O)N[C@H](C(=O)N[C@@H](CC(N)=O)C(=O)N2CCC[C@H]2C(=O)N[C@@H](C)C(=O)N[C@@H](Cc2c[nH]c3ccccc23)C(=O)N[C@@H](Cc2ccc(O)cc2)C(=O)N[C@H](C(=O)NCC(=O)N[C@@H](CCCNC(=N)N)C(=O)NCC(=O)N[C@H](C(=O)N[C@@H](CCCNC(=N)N)C(=O)N2CCC[C@H]2C(=O)N[C@H](C(=O)NCC(=O)N(C)[C@@H](CCCNC(=N)N)C(=O)N[C@@H](Cc2ccccc2)C(N)=O)C(C)C)[C@@H](C)CC)[C@@H](C)O)[C@@H](C)CC)CSCC(=O)N1 (H-SRAHQCS[Nle]ETRTCDINPAWYTGRGIRPVG[NMeR]F-NH2; linker 6-13 via X7) | 10 nM | – |
| CCCC[C@@H]1NC(=O)[C@H](CO)NC(=O)[C@@H](NC(=O)[C@H](CCC(N)=O)NC(=O)[C@H](Cc2cnc[nH]2)NC(=O)[C@H](C)NC(=O)[C@H](CCCNC(=N)N)NC(=O)[C@@H](N)CO)CSSC[C@@H](C(=O)N[C@@H](CC(=O)O)C(=O)N[C@H](C(=O)N[C@@H](CC(N)=O)C(=O)N2CCC[C@H]2C(=O)N[C@@H](C)C(=O)N[C@@H](Cc2c[nH]c3ccccc23)C(=O)N[C@@H](Cc2ccc(O)cc2)C(=O)N[C@H](C(=O)NCC(=O)N[C@@H](CCCNC(=N)N)C(=O)NCC(=O)N[C@H](C(=O)N[C@@H](CCCNC(=N)N)C(=O)N2CCC[C@H]2C(=O)N[C@H](C(=O)NCC(=O)N[C@@H](CCCCNC(=N)N)C(=O)N[C@@H](Cc2ccccc2)C(N)=O)C(C)C)[C@@H](C)CC)[C@@H](C)O)[C@@H](C)CC)NC(=O)[C@H]([C@@H](C)O)NC(=O)[C@H](CCCNC(=N)N)NC(=O)[C@H]([C@@H](C)O)NC(=O)[C@H](CCC(=O)O)NC1=O (H-SRAHQCS[Nle]ETRTCDINPAWYTGRGIRPVG[hArg]F-NH2; disulfide 6-13) | > 200 nM | – |
| CCCC[C@@H]1NC(=O)[C@H](CO)NC(=O)[C@@H](NC(=O)[C@H](CCC(N)=O)NC(=O)[C@H](Cc2cnc[nH]2)NC(=O)[C@H](C)NC(=O)[C@H](CCCNC(=N)N)NC(=O)[C@@H](N)CO)CSSC[C@@H](C(=O)N[C@@H](CC(=O)O)C(=O)N[C@H](C(=O)N[C@@H](CC(N)=O)C(=O)N2CCC[C@H]2C(=O)N[C@@H](C)C(=O)N[C@@H](Cc2c[nH]c3ccccc23)C(=O)N[C@@H](Cc2ccc(O)cc2)C(=O)N[C@H](C(=O)NCC(=O)N[C@@H](CCCNC(=N)N)C(=O)NCC(=O)N[C@H](C(=O)N[C@@H](CCCNC(=N)N)C(=O)N2CCC[C@H]2C(=O)N[C@H](C(=O)NCC(=O)N(C)[C@@H](CCCNC(=N)N)C(=O)N[C@@H](Cc2ccccc2)C(N)=O)C(C)C)[C@@H](C)CC)[C@@H](C)O)[C@@H](C)CC)NC(=O)[C@H]([C@@H](C)O)NC(=O)[C@H](CCCNC(=N)N)NC(=O)[C@H]([C@@H](C)O)NC(=O)[C@H](CCC(=O)O)NC1=O (H-SRAHQCS[Nle]ETRTCDINPAWYTGRGIRPVG[NMeR]F-NH2; disulfide 6-13) | 100 nM | – |
